Results from different studies.
Protocols differ between the studies behind these lines.
MMP13: Collagenase 3 (MMP13, Homo sapiens, UniProt P45452)

With `CN(C)C(=O)COC(=O)Cc1ccc(OC(=O)c2ccc(NC(=N)N)cc2)cc1` the inhibition was 24% (MMP13; enzyme activity; inhibitor; 10 µM).
`C#Cc1n[nH]c2c(-c3cn([C@@H](C)c4ccccc4)c(=O)[nH]c3=O)cc(F)cc12` gave an inhibition of -1.2% (Tyrosine-protein kinase JAK1 (JAK1, Homo sapiens, UniProt P23458); enzyme activity; inhibitor; 0.1 µM).
`C[C@H](C(=O)N[C@H]1COc2ccccc2[C@@H]1S(C)(=O)=O)c1ccc(F)cc1` has an inhibition of -4% (MMP13; enzyme activity; inhibitor; 10 µM).
`COc1cc(Nc2ncc(F)c(Nc3ccc4c(n3)NC(=O)C(C)(C)O4)n2)cc(OC)c1OC` gave an inhibition of 0% (Casein kinase I isoform alpha-like (CSNK1A1L, Homo sapiens, UniProt Q8N752); binding; competition with immobilised ligand; 10 µM).
With `COc1ccc(S(=O)(=O)N2CCCCC2)cc1C` the inhibition was less than 30% (Progesterone receptor (PGR, Homo sapiens, UniProt P06401); ligand displacement; radioligand; 10 µM).
The inhibition of `COc1ccc2[nH]c(C(O)c3ccc(Cl)cc3)c(CCNC(C)=O)c2c1` (stereo not shown) is reported as 40 to 50% (Calmodulin-1 (CALM1, Homo sapiens, UniProt P0DP23); enzyme activity; inhibitor; 50 µM).
`O=C(Nc1cccnn1)N1CCN([C@@H]2CCOc3cc(C(F)(F)F)ccc32)CC1` has an inhibition of -13% (Prostaglandin E2 receptor EP2 subtype (PTGER2, Homo sapiens, UniProt P43116); cell-free assay; 20 µM).
`COCc1c(-c2cc3cc(C)cc(OC)c3s2)c2c(N)ncnn2c1CN1CCNC(=O)C1` has an inhibition of 9% (Beta-3 adrenergic receptor (ADRB3, Homo sapiens, UniProt P13945); ligand displacement; radioligand; 10 µM).
With `CC(C)C[C@H](NC(=O)[C@H](Cc1ccccc1)NC(=O)c1cnccn1)B(O)O` the inhibition was 84.2% (Chymase (CMA1, Homo sapiens, UniProt P23946); enzyme activity; inhibitor; 33 µM).
With `CCOC(=O)c1ccc(OC(=O)CCCCCNC(=N)N)cc1` the inhibition was 13% (MMP13; enzyme activity; inhibitor; 10 µM).
`c1ccc(C(NCCNC(c2ccccc2)c2ccccc2)c2ccccc2)cc1` has an inhibition of -2% (Adenosine receptor A2b (ADORA2B, Homo sapiens, UniProt P29275); cell-free assay; 10 µM).
With `C#Cc1n[nH]c2c(-c3cn(C(C)c4ccccn4)c(=O)[nH]c3=O)cc(F)cc12` (stereo not shown) the inhibition was 1.9% (Dual specificity protein kinase CLK2 (CLK2, Homo sapiens, UniProt P49760); enzyme activity; inhibitor; 1 µM).
`Cc1nc(C(C)(C)NC(=O)O[C@@H]2CN3CCC2CC3)cs1` has an inhibition of less than 50% (N-terminal Xaa-Pro-Lys N-methyltransferase 1 (Homo sapiens, UniProt Q9BV86); enzyme activity; inhibitor; fluorescence; 100 µM).
